The test system of test [1] is A549. The experiment in a line: Cytotoxicity against human A549 cells after 48 hrs by SRB assay. The format is functional. As to conditions: A549, 48 h. In outline: (§1)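 Cells were grown in RPMI 1640 with 10% FBS and 2 mM L-glutamine, plated 24 h before dosing, then given continuous 48 h exposure at 0.1, 1, 10 and 100 µM in triplicate wells. Cells were fixed with cold TCA (10% final, 60 min, 4 °C), stained with 0.4% SRB in 1% acetic acid for 20 min, eluted with 10 mM Tris base, and read at 540/690 nm. GI50 was taken from [(Ti−Tz)/(C−Tz)]×100 = 50; three determinations were averaged.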

For test [2], the system named is HOP-62. The experiment in a line: Cytotoxicity against human HOP62 cells after 48 hrs by SRB assay. Format: functional. As to conditions: HOP-62, 48 h. In outline:
as §1
In general terms: The SRB assay estimates cell density from bound dye.

Test [3] has as its system ZR-75-1. Nature of the test: Cytotoxicity against human ZR-75-1 cells after 48 hrs by SRB assay. The format is functional. As to conditions: ZR-75-1, 48 h. In outline:
(§2)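 Cells grown in RPMI 1640 with 10% FBS and 2 mM L-glutamine, plated and left 24 h at 37 °C/5% CO2, then exposed continuously for 48 h to 0.1, 1, 10 and 100 µM in triplicate wells. Fixed with cold TCA (10% final), stained with 0.4% SRB, eluted with 10 mM Tris base, read at 540 nm (690 nm reference). GI50 from [(Ti−Tz)/(C−Tz)]×100 = 50; mean of three determinations.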

Test [4] relates to A2780. Nature of the test: Cytotoxicity against human A2780 cells after 48 hrs by SRB assay. The format is functional. As to conditions: A2780, 48 h. Summed up: as §1
Test [5] has as its system KB. Nature of the test: Cytotoxicity against human KB cells after 48 hrs by SRB assay. The format is functional. In outline: as §1
Test [6] concerns SiHa. The experiment in a line: Cytotoxicity against human SiHa cells after 48 hrs by SRB assay. Format: functional. Summed up:
as §2

A short description of test [7]: Cytotoxicity against human GURAV cells after 48 hrs by SRB assay. Format: functional. Summed up:
as §1

The nature of test [8]: Cytotoxicity against human DWD cells after 48 hrs by SRB assay. Format: functional. In outline: as §1
The species entered for test [9] is Bos taurus. Nature of the test: Inhibition of bovine tubulin at 2.5 uM after 3 hrs relative to control.
Test [10] is described as follows: Inhibition of bovine tubulin after 3 hrs. Details: species or system Bos taurus. In outline: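 Bovine brain tubulin purified by three polymerization/depolymerization cycles. A340 read every 2 min for 3 h at 37 °C, nocodazole as control. IC50 taken as the concentration halving assembly versus control.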
The target in test [11] is Tubulin (Homo sapiens) (UniProt P68371+Q9H4B7+P0DPH7+P68366+Q13509+Q71U36+P04350+Q3ZCM7+P07437+P68363+Q9BQE3+Q6PEY2+Q13885+Q9BVA1+Q9BUF5). Nature of the test: Inhibition of tubulin polymerization in human MCF7 cells at 2.5 uM by immunohistochemistry. Format: cell-based. Summed up:
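MCF7 cells on glass cover slips exposed 48 h to 2.5 µM. Fixed with 3% paraformaldehyde/0.02% glutaraldehyde, permeabilized in −20 °C methanol, blocked with 1% BSA. Stained with mouse monoclonal anti-tubulin plus FITC secondary, then confocal imaging of microtubule network integrity. Nocodazole and taxol (2.5 µM) run as controls; untreated cells as baseline.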

The subject of test [12] is MCF7. The experiment in a line: Cell cycle arrest in human MCF7 cells assessed as accumulation at G0 phase after 48 hrs using FITC/propidium iodide staining by flow cytometry. Format: functional, cell-based. In outline: (§3)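 MCF7 cells in 6-well plates were exposed for 48 h, harvested with trypsin–EDTA, and fixed in ice-cold 70% ethanol at 4 °C for 30 min. They were then stained with a propidium iodide solution containing trisodium citrate and Triton X-100 for 30 min in the dark. DNA content was read by flow cytometry on 20,000 events, and cells were scored by cell-cycle phase from histograms.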
(In general: A flow cytometer gives signals particle by particle.)

Test [13] concerns MCF7. Nature of the test: Cell cycle arrest in human MCF7 cells assessed as accumulation at G2/M phase after 48 hrs using FITC/propidium iodide staining by flow cytometry. The format is functional, cell-based. Summed up:
as §3

Test [14] concerns MCF7. Nature of the test: Induction of apoptosis in human MCF7 cells assessed as nuclear condensation at 2 uM after 48 hrs by fluorescence microscopy. The format is functional, cell-based. In outline: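 MCF7 cells on cover slips in 6-well plates treated 48 h at 1–3 µM. Nocodazole and podophyllotoxin (1 µM) served as controls. Fixed in 3% paraformaldehyde/0.02% glutaraldehyde, stained with Hoechst (5 µM, 30 min), washed in PBS and imaged by fluorescence microscopy with DAPI filters. Five fields of view examined.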

The test system of test [15] is COLO 205. Nature of the test: Cytotoxicity against human COLO205 cells after 48 hrs by SRB assay. The format is functional. As to conditions: COLO 205, 48 h. In outline:
as §1

Test [16] concerns PC-3. The experiment in a line: Cytotoxicity against human PC3 cells after 48 hrs by SRB assay. The format is functional. As to conditions: PC-3, 48 h. Summed up:
as §1

Test [17] deals with MCF7. Nature of the test: Cytotoxicity against human MCF7 cells after 48 hrs by SRB assay. As to conditions: MCF7, 48 h. The format is functional. Summed up:
as §1

Counter-ions that a name gives are not always drawn. The source made the active and inactive calls. The calls are words filed in the database; no cut-off is given here.

One may read the GI50 as the concentration at which growth is held to half of that of the control. Higher therefore signals less potent growth inhibition. As a reminder, the inhibition is the relative decrease from the control value, in per cent. In general, IC50 refers to the concentration that gives 50% inhibition. High values mean weaker potency, low ones greater potency.

Turning to `COc1cc(/C=C/C(=O)N2CCOCC2)ccc1OCCCCOc1cc2c(cc1OC)C(=O)N1CCC[C@H]1C=N2`, the GI50 amounted to 0.11 µM in test [1]; 0.16 µM in test [2]; 0.15 µM in test [3]; 0.12 µM in [4]; 0.13 µM in test [5]; 0.14 µM in test [6]. Further, the GI50 in test [7] was 0.13 µM; in test [8] it was under 0.1 µM; in test [15], 0.12 µM; in test [16], 0.14 µM; in [17], 0.14 µM. This compound registered an inhibition in [9] of 40%. This compound also gave an IC50 in test [10] of 16.4 µM. The inhibition result in test [11] is “Active”. In addition, the result in test [12], in test [13] and in [14] was Active.
Turning to `COc1cc(/C=C/C(=O)N2CCN(C(=O)/C=C/c3ccc(OCCCCCCOc4cc5c(cc4OC)C(=O)N4CCC[C@H]4C=N5)c(OC)c3)CC2)ccc1OCCCCCCOc1cc2c(cc1OC)C(=O)N1CCC[C@H]1C=N2`, the 50% growth inhibitory concentration (GI50) was 0.15 µM in [1]; under 0.1 µM in test [2]; 0.21 µM in [3]; under 0.1 µM in test [4]; under 0.1 µM in test [5]; under 0.1 µM in test [6]. Further, the GI50 in test [7] was under 0.1 µM; in test [8], under 0.1 µM; in test [15] it was under 0.1 µM; in test [16] it was 0.15 µM; in [17], 1.9 µM.
`COc1cc(/C=C/C(=O)N2CCN(C(=O)/C=C/c3ccc(OCCCCCOc4cc5c(cc4OC)C(=O)N4CCC[C@H]4C=N5)c(OC)c3)CC2)ccc1OCCCCCOc1cc2c(cc1OC)C(=O)N1CCC[C@H]1C=N2`: the 50% growth inhibitory concentration (GI50) in [1] was 0.11 µM; in test [2] it was 0.18 µM; in [3], under 0.1 µM; in test [4], 0.16 µM; in test [5], 2 µM; in test [6] it was 2 µM. The concentration for 50% growth inhibition (GI50) is 2.3 µM in test [7]; under 0.1 µM in [8]; under 0.1 µM in [15]; under 0.1 µM in test [16]; 1 µM in test [17].
In the case of `COc1cc(/C=C/C(=O)N2CCN(C(=O)c3cc(OC)c(OC)c(OC)c3)CC2)ccc1OCCCCOc1cc2c(cc1OC)C(=O)N1CCC[C@H]1C=N2`, the concentration for 50% growth inhibition (GI50) was 0.12 µM in test [1]; 0.17 µM in test [2]; 0.15 µM in test [3]; 0.15 µM in test [4]; 0.15 µM in test [5]; 0.17 µM in test [6]. Also, the concentration for 50% growth inhibition (GI50) in test [7] is 0.11 µM; in test [8] it was 0.11 µM; in [15] it was under 0.1 µM; in [16], under 0.1 µM; in [17], 0.14 µM.
Consider `COc1cc(/C=C/C(=O)N2CCN(C(=O)c3cc(OC)c(OC)c(OC)c3)CC2)ccc1OCCCCCOc1cc2c(cc1OC)C(=O)N1CCC[C@H]1C=N2`, for which the 50% growth inhibitory concentration (GI50) turned out to be 0.11 µM in [1]; 0.15 µM in test [2]; 0.14 µM in test [3]; 0.11 µM in test [4]; 0.12 µM in [5]; 0.14 µM in test [6]. Also, the GI50 is 0.13 µM in test [7]; under 0.1 µM in test [8]; under 0.1 µM in test [15]; 0.14 µM in test [16]; 0.13 µM in [17].
With `COc1cc(/C=C/C(=O)N2CCOCC2)ccc1OCCCOc1cc2c(cc1OC)C(=O)N1CCC[C@H]1C=N2`, the GI50 in [1] is under 0.1 µM; in [2], 0.14 µM; in test [3], 0.12 µM; in [4], under 0.1 µM; in test [5], under 0.1 µM; in [6], 0.12 µM. The GI50 in test [7] was 0.1 µM; in test [8], under 0.1 µM; in test [15] it was 0.1 µM; in [16], 0.13 µM; in test [17], under 0.1 µM.
Regarding `COc1cc(/C=C/C(=O)N2CCOCC2)ccc1OCCCCCCOc1cc2c(cc1OC)C(=O)N1CCC[C@H]1C=N2`, the GI50 in test [1] is under 0.1 µM; in test [2], under 0.1 µM; in test [3], 0.14 µM; in [4], under 0.1 µM; in test [5], under 0.1 µM; in test [6] it was under 0.1 µM. The GI50 in test [7] was under 0.1 µM; in test [8] it was 0.15 µM; in [15], 0.15 µM; in test [16], 0.17 µM; in [17] it was 0.15 µM.
As to `COc1cc2c(cc1O)N=C[C@@H]1CCCN1C2=O`, the concentration for 50% growth inhibition (GI50) in test [1] turned out to be 0.16 µM; in [2], 0.15 µM; in test [4], 0.14 µM; in test [5], 0.17 µM; in [6], 0.17 µM; in test [7], 0.16 µM. Also, the GI50 in [15] was 0.11 µM; in test [16], 0.2 µM; in [17] it was 0.17 µM.
`COc1cc(/C=C/C(=O)N2CCOCC2)ccc1OCCCCCOc1cc2c(cc1OC)C(=O)N1CCC[C@H]1C=N2`: the concentration for 50% growth inhibition (GI50) in [1] was under 0.1 µM; in [2] it was 0.17 µM; in test [3], under 0.1 µM; in test [4], 0.14 µM; in test [5] it was 0.15 µM; in [6], 0.17 µM. Also, the GI50 in [7] is 0.16 µM; in test [8], under 0.1 µM; in test [15], under 0.1 µM; in test [16], under 0.1 µM; in test [17], under 0.1 µM.
Turning to `COc1cc(/C=C/C(=O)N2CCN(C(=O)c3cc(OC)c(OC)c(OC)c3)CC2)ccc1OCCCCCCOc1cc2c(cc1OC)C(=O)N1CCC[C@H]1C=N2`, the concentration for 50% growth inhibition (GI50) came to 0.16 µM in test [1]; 2.6 µM in [2]; 0.21 µM in [3]; 0.18 µM in test [4]; 1.9 µM in [5]; 2.5 µM in test [6]. For the same compound, the GI50 was determined as 1.9 µM in test [7]; 0.17 µM in test [8]; 2.1 µM in test [15]; 1.9 µM in [16]; 0.18 µM in test [17].
Consider `COc1cc(/C=C/C(=O)N2CCN(C(=O)/C=C/c3ccc(OCCCOc4cc5c(cc4OC)C(=O)N4CCC[C@H]4C=N5)c(OC)c3)CC2)ccc1OCCCOc1cc2c(cc1OC)C(=O)N1CCC[C@H]1C=N2`, for which the concentration for 50% growth inhibition (GI50) in test [1] is under 0.1 µM; in test [2], 0.15 µM; in test [3], under 0.1 µM; in test [4], 0.12 µM; in [5], 0.14 µM; in test [6], 0.16 µM. The 50% growth inhibitory concentration (GI50) in test [7] was 0.14 µM; in test [8], under 0.1 µM; in [15], under 0.1 µM; in test [16] it was 0.15 µM; in test [17], under 0.1 µM.
In the case of `COc1cccc2c1C(=O)c1c(O)c3c(c(O)c1C2=O)C[C@@](O)(C(=O)CO)C[C@@H]3O[C@H]1C[C@H](N)[C@H](O)[C@H](C)O1` [DOXORUBICIN HYDROCHLORIDE], the GI50 is under 0.1 µM in [1]; 0.12 µM in [2]; 0.12 µM in [3]; under 0.1 µM in test [4]; 0.13 µM in test [5]; 0.15 µM in test [6]. Moreover, the concentration for 50% growth inhibition (GI50) in test [7] was 0.14 µM; in test [8], 0.12 µM; in [15], 0.13 µM; in test [16], 0.16 µM; in test [17], under 0.1 µM.

The values are drawn from ChEMBL document CHEMBL1240420, “Synthesis and biological evaluation of cinnamido linked pyrrolo[2,1-c][1,4]benzodiazepines as antimitotic agents” (Eur J Med Chem, 2010).
